Source: ChEMBL document CHEMBL3813699, “Structure-Activity Relationships of a Diverse Class of Halogenated Phenazines That Targets Persistent, Antibiotic-Tolerant Bacterial Biofilms and Mycobacterium tuberculosis” (J Med Chem, 2016)
≈ marks a conversion by molar mass, not a printed value.

Key:
Staphylococcus aureus [1] = experiment: Antibiofilm activity against methicillin-resistant Staphylococcus aureus isolate 2 assessed as biofilm eradication incubated for 24 hrs by CBD assay; assay type: functional; conditions: for MBC: Staphylococcus aureus, isolate 2, 24 h
Outline: (§1)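 Calgary Biofilm Device: pegs inoculated with mid-log culture diluted 1,000-fold in TSB + 0.5% glucose, 24 h 37 °C; washed pegs challenged with 2-fold dilutions 24 h 37 °C; pegs moved to fresh TSBG 24 h; MBEC = lowest concentration leaving no turbidity; 2–6 independent experiments.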

[2] = tested on: Staphylococcus epidermidis; experiment: Antibacterial activity against methicillin-resistant Staphylococcus epidermidis ATCC 35984 assessed as biofilm eradication incubated for 24 hrs by CBD assay; assay type: functional; conditions: for MBC: Staphylococcus epidermidis, ATCC 35984, 24 h; outline: as §1
Staphylococcus aureus [3] = experiment: Antibacterial activity against methicillin-resistant Staphylococcus aureus clinical isolate 2 incubated for 16 to 18 hrs by broth microdilution method; assay type: functional
Staphylococcus aureus [4] = experiment: Antibacterial activity against methicillin-resistant Staphylococcus aureus BAA-44 incubated for 16 to 18 hrs by broth microdilution method; assay type: functional
[5] = tested on: Staphylococcus epidermidis; experiment: Antibacterial activity against methicillin-resistant Staphylococcus epidermidis ATCC 35984 incubated for 16 to 18 hrs by broth microdilution method; assay type: functional
Enterococcus faecium [6] = experiment: Antibacterial activity against vancomycin-resistant Enterococcus faecium ATCC 700221 incubated for 16 to 18 hrs by broth microdilution method; assay type: functional
HeLa = experiment: Cytotoxicity against human HeLa cells after 24 hrs by LDH release assay; assay type: cell-based
Outline: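 HeLa in DMEM + 10% FBS, 37 °C 5% CO2, at 70–80% confluence treated with 25, 50, 100 µM for 24 h; DMSO vehicle; Triton X-100 2% v/v max-LDH control, medium-only negative; supernatant with LDH reaction mix 30 min room temperature, stopped, absorbance 490 nm.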

Enterococcus faecium [7] = experiment: Antibiofilm activity against […]-resistant Enterococcus faecium ATCC 700221 assessed as biofilm eradication incubated for 24 hrs by CBD assay; assay type: functional; conditions: for MBC: Enterococcus faecium, ATCC 700221, 24 h; outline: as §1
[8] = Induction of hemolysis in human RBC at 200 uM incubated for 1 hr; assay type: cell-based, Erythrocyte; conditions: red blood cells, read-out: Activity
Outline: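 Human RBCs (EDTA), washed three times in Tris-buffered saline pH 7.2; 2% hRBC with compound at final 200 µM, 1 h 37 °C; supernatant OD405; % hemolysis relative to DMSO (0%) and Triton X (100%).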

[9] = tested on: Staphylococcus epidermidis; experiment: Antibacterial activity against Staphylococcus epidermidis ATCC 12228 incubated for 16 to 18 hrs by broth microdilution method; assay type: functional
Staphylococcus aureus [10] = experiment: Antibacterial activity against methicillin-resistant Staphylococcus aureus BAA-1707 incubated for 16 to 18 hrs by broth microdilution method; assay type: functional
Staphylococcus aureus [11] = experiment: Antibiofilm activity against methicillin-resistant Staphylococcus aureus BAA-1707 assessed as biofilm eradication incubated for 24 hrs by CBD assay; assay type: functional; conditions: for MBC: Staphylococcus aureus, BAA-1707, 24 h; outline: as §1
Staphylococcus aureus [12] = experiment: Antibacterial activity against methicillin-resistant Staphylococcus aureus clinical isolate 2 incubated for 16 hrs by broth microdilution method in presence of Fe2+; assay type: functional; conditions: isolate 2, 16 h
Staphylococcus aureus [13] = experiment: Antibacterial activity against methicillin-resistant Staphylococcus aureus clinical isolate 2 incubated for 16 hrs by broth microdilution method; assay type: functional; conditions: isolate 2, 16 h
[14] = tested on: Mycobacterium tuberculosis; experiment: Antibacterial activity against Mycobacterium tuberculosis H37Ra ATCC 25177 after 7 days by two-fold serial dilution method; assay type: functional; conditions: H37Ra ATCC 25177, 168 h

| Structure (SMILES) | MBEC (Staphylococcus aureus [1]) | MBC (Staphylococcus aureus [1]) | MBEC [2] | MBC [2] | MIC (Staphylococcus aureus [3]) | MIC (Staphylococcus aureus [4]) | MIC [5] | MIC (Enterococcus faecium [6]) | IC50 (HeLa) | MBEC (Enterococcus faecium [7]) | MBC (Enterococcus faecium [7]) | hemolysis at 1 h, 200 µM [8] | MIC [9] | MIC (Staphylococcus aureus [10]) | MBEC (Staphylococcus aureus [11]) | MBC (Staphylococcus aureus [11]) | MIC (Staphylococcus aureus [12]) | MIC (Staphylococcus aureus [13]) | MIC [14] |
| --- | --- | --- | --- | --- | --- | --- | --- | --- | --- | --- | --- | --- | --- | --- | --- | --- | --- | --- | --- |
| Oc1c(Br)cc(Cl)c2nc3ccccc3nc12 | 375 µM | 46.9 µM (≈ 14.5 µg/mL) | 46.9 µM | 11.7 µM (≈ 3.62 µg/mL) | 1.56 µM (≈ 0.483 µg/mL) | 1.56 µM (≈ 0.483 µg/mL) | 1.56 µM (≈ 0.483 µg/mL) | 6.25 µM (≈ 1.93 µg/mL) | > 100 µM | 3.9 µM | 7.8 µM (≈ 2.41 µg/mL) | ≤ 1% |  |  |  |  |  |  |  |
| Oc1c(I)cc(I)c2nc3ccccc3nc12 | 93.8 µM | 31.3 µM (≈ 14 µg/mL) | 23.5 µM | 31.3 µM (≈ 14 µg/mL) | 3.13 µM (≈ 1.4 µg/mL) | 3.13 µM (≈ 1.4 µg/mL) | 1.17 µM (≈ 0.524 µg/mL) | 6.25 µM (≈ 2.8 µg/mL) | > 100 µM | 15.6 µM | 23.5 µM (≈ 10.5 µg/mL) | ≤ 1% | 1.56 µM (≈ 0.699 µg/mL) | 3.13 µM (≈ 1.4 µg/mL) |  |  |  |  |  |
| N#CC(C#N)=NNc1cccc(Cl)c1 [CARBONYL CYANIDE M-CHLOROPHENYLHYDRAZONE] | 1000 µM | 31.3 µM (≈ 6.4 µg/mL) | 93.8 µM | 31.3 µM (≈ 6.4 µg/mL) |  |  |  |  |  |  |  | 3.5% |  |  |  |  |  |  |  |
| Oc1c(Cl)cc(Br)c2nc3ccccc3nc12 | >1000 µM | 62.5 µM (≈ 19.3 µg/mL) | 375 µM | 31.3 µM (≈ 9.69 µg/mL) |  | 3.13 µM (≈ 0.969 µg/mL) | 1.56 µM (≈ 0.483 µg/mL) | 6.25 µM (≈ 1.93 µg/mL) | > 100 µM | 11.7 µM | 11.7 µM (≈ 3.62 µg/mL) | ≤ 1% | 3.13 µM (≈ 0.969 µg/mL) |  |  |  |  |  |  |
| Oc1c(I)cc(Br)c2nc3ccccc3nc12 | 250 µM | 46.9 µM (≈ 18.8 µg/mL) |  |  |  |  |  | 6.25 µM (≈ 2.51 µg/mL) |  |  |  |  |  |  |  |  |  |  |  |
| CC(=O)NC[C@H]1CN(c2ccc(N3CCOCC3)c(F)c2)C(=O)O1 [LINEZOLID] |  |  |  |  | 3.13 µM (≈ 1.06 µg/mL) |  | 3.13 µM (≈ 1.06 µg/mL) | 3.13 µM (≈ 1.06 µg/mL) |  |  |  | ≤ 1% |  | 12.5 µM (≈ 4.22 µg/mL) | >2000 µM | 31.3 µM (≈ 10.6 µg/mL) | 6.25 µM | 6.25 µM (≈ 2.11 µg/mL) |  |
| Oc1c(Br)cc(Br)c2nc3cc(Br)c(Br)cc3nc12 |  |  | 6.25 µM | 1.56 µM (≈ 0.798 µg/mL) | 6.25 µM (≈ 3.2 µg/mL) | 25 µM (≈ 12.8 µg/mL) |  | 0.39 µM (≈ 0.2 µg/mL) | > 100 µM | 0.39 µM | 0.39 µM (≈ 0.2 µg/mL) | ≤ 1% | 0.08 µM (≈ 0.0409 µg/mL) | 12.5 µM (≈ 6.4 µg/mL) | 50 µM | 6.25 µM (≈ 3.2 µg/mL) |  |  | > 50 µM |
| O=C(O)CN(CCN(CC(=O)O)CC(=O)O)CC(=O)O [EDETIC ACID] | >2000 µM | 2000 µM (≈ 584 µg/mL) | >2000 µM | 1000 µM (≈ 292 µg/mL) |  |  |  |  |  |  |  | 3% |  |  |  |  |  |  |  |
| Oc1c(Br)cc(Br)c2nc3cc4ccccc4cc3nc12 | >200 µM | 200 µM (≈ 80.8 µg/mL) |  |  | > 100 µM | 75 µM (≈ 30.3 µg/mL) |  |  |  |  |  | ≤ 1% | 12.5 µM (≈ 5.05 µg/mL) | 50 µM (≈ 20.2 µg/mL) |  |  |  |  |  |
| COc1cccc2nc3cc(Cl)c(Cl)cc3nc12 |  |  |  |  | > 100 µM |  | > 100 µM | > 100 µM |  |  |  |  | > 100 µM |  |  |  |  |  |  |
| C=CCc1cc(Br)c2nc3cc(Br)c(Br)cc3nc2c1O |  |  |  |  | > 100 µM |  |  | > 100 µM |  |  |  |  | > 100 µM |  |  |  |  |  |  |
| Oc1c(Cl)cc(Cl)c2nc3ccccc3nc12 | >1000 µM | 62.5 µM (≈ 16.6 µg/mL) |  |  | 3.13 µM (≈ 0.83 µg/mL) | 3.13 µM (≈ 0.83 µg/mL) | 3.13 µM (≈ 0.83 µg/mL) | 12.5 µM (≈ 3.31 µg/mL) |  |  |  | ≤ 1% | 3.13 µM (≈ 0.83 µg/mL) | 3.13 µM (≈ 0.83 µg/mL) |  |  |  |  |  |
| Oc1cccc2nc3cc(Cl)c(Cl)cc3nc12 |  |  |  |  | > 100 µM |  | > 100 µM | > 100 µM |  |  |  |  | > 100 µM |  |  |  |  |  |  |
| CC(=O)N[C@@H](CS)C(=O)O [ACETYLCYSTEINE] | >2000 µM | > 2000 µM | >2000 µM | > 2000 µM |  |  |  |  |  | >2000 µM | > 2000 µM |  |  |  |  |  |  |  |  |
